# Experimental data from different studies.
# Each line is one published result; the experiments were not run side by side.
# Target: Mitogen-activated protein kinase kinase kinase 2 (MAP3K2, Homo sapiens, UniProt Q9Y2U5)
# One construct used (Q9Y2U5 1-619): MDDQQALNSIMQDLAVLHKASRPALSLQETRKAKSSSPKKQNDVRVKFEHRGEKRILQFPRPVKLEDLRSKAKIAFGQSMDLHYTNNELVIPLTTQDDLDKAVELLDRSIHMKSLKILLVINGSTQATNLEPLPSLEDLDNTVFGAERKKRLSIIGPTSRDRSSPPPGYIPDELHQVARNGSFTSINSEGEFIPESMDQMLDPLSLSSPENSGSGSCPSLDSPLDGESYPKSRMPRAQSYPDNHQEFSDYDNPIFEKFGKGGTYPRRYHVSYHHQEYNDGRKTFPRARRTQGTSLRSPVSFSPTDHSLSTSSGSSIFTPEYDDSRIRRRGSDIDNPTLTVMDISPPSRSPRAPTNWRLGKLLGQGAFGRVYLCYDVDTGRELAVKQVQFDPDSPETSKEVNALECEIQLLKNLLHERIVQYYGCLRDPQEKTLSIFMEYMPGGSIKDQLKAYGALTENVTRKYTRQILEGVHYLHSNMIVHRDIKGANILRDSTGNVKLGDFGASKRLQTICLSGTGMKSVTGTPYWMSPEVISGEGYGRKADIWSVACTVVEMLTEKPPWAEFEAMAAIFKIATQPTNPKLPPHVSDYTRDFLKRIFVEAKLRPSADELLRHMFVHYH
Structure (SMILES),assay,setting,quantity,result
COc1ncccc1-c1cnn2ccc(N3CCN(C(=O)OC(C)C)CC3)nc12,"binding, competition with immobilised ligand",1 µM,remaining binding,100%
Cn1cncc1[C@](O)(COc1ccc(C#N)cc1-c1ccc(OC(F)(F)F)cc1)c1ccc(C#N)cc1,"cell-free assay, competition with immobilised ligand",1 µM,remaining binding,77%
Nc1ncc(-c2nc(N3CCOCC3)nc(N3CCOCC3)n2)c(C(F)F)n1,"binding, competition with immobilised ligand",10 µM,remaining binding,71%
COCc1c(-c2cc3cc(C)cc(OC)c3s2)c2c(N)ncnn2c1CN1CCNC(=O)C1,"cell-free assay, competition with immobilised ligand",1 µM,inhibition,98.8%
Cn1cc(-c2cc(F)cc(N3CCn4c(cc5c4CCCC5)C3=O)c2CO)cc(Nc2ccc(N3CCN(C4COC4)CC3)cn2)c1=O,"enzyme activity, inhibitor",0.1 µM,inhibition,-1%
COc1cc(Nc2ncc(F)c(Nc3ccc4c(n3)NC(=O)C(C)(C)O4)n2)cc(OC)c1OC,"binding, competition with immobilised ligand",10 µM,inhibition,99%
Cc1nn(C)cc1-c1nc2c(N3CCN(Cc4ccc(Cl)cc4)CC3)c(Cl)cnc2[nH]1,"binding, competition with immobilised ligand",1 µM,remaining binding,77%
O=c1[nH]c2ccccc2n1C1CCN(Cc2ccc(-c3[nH]c4cc5ncnc5cc4nc3-c3ccccc3)cc2)CC1,cell-free assay,0.5 µM,remaining signal,92.4%
N#CC1(c2ccccn2)CCN(Cc2cc(C(=O)O)c(=O)n3ccccc23)CC1,"cell-free assay, competition with immobilised ligand",1 µM,remaining binding,76%
Cn1cc(-c2cccc(N3CCc4c(sc5c4CC(C)(C)C5)C3=O)c2CO)cc(Nc2ccncn2)c1=O,"enzyme activity, inhibitor",1 µM,inhibition,-2%
CC(C)(C)c1cc(C=C(C#N)C#N)cc(Br)c1O,"enzyme activity, inhibitor",0.5 µM,remaining activity,93.7%
